# Shown are actives, neighbours in structure and some others; about 3.1% of the full set was active somewhere.
# PAX8 reporter: inhibitors of PAX8-driven TPO luciferase reporter, primary screen, RMG-I cells, single concentration; SteadyGlo, 24 h; inhibition, % at 12.6 µM; 1.2% of 360,000 active; AID 652154, 2013;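 active = mean replicate inhibition at least 60% with every replicate also reaching 60%; inconclusive = only one of the two criteria is met; inactive = mean below 60% and not all replicates reaching 60%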;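 note: luciferase light reporting Pax8 driven TPO promoter activity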
# FGF22 binding: binders of human FGF22 protein, primary screen, FGF22 synaptogenesis inhibitor project, biophysical, thermal shift, single point. 1.5% of 340,000 active. Fibroblast growth factor 22 (Homo sapiens), Q9HCT0. AID 651658, 2012. activity (Tm shift, normalised), % at 9.99 µM. recombinant FGF22 thermal shift, SYPRO orange fluorescence; percent of sucrose octasulfate shift, DMSO zero;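 active = mean Tm shift, scaled 0 neutral to 100 positive control, at about 1.3% or above, every replicate too, limit read from the data; inconclusive = no clear call, values can overlap the other calls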
# Target sequence (Q9HCT0 whole entry, looked up): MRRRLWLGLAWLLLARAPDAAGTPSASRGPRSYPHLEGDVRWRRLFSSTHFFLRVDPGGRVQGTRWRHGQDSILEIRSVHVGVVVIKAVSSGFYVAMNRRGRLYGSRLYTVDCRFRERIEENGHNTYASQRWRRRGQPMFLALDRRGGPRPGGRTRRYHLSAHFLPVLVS
# PGC1a acetyl inh: inhibitors of PGC1a acetylation signal, primary screen, cell-based, U2OS, AlphaScreen, inhibitor mode; AlphaScreen anti-acetyl-lysine; with virally co-expressed GCN5 acetyltransferase; inhibition, % at 15.6 µM; 0.17% of 350,000 active; AID 651687, 2012;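 active = every replicate shows inhibition of at least 40%; inconclusive = mean inhibition at least 40% but some replicate below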
# FN deposit inh: inhibitors of fibronectin matrix deposition, primary screen, AH1F cells, Alexa488-fibronectin fluorescence, plate reader; inhibition, % at 12.6 µM; 0.086% of 350,000 active; AID 743247, 2014; AH1F fibroblasts, overnight;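 active = mean inhibition across replicates of 30% or more, regardless of how many single replicates reach that level; inconclusive = mean under 30% yet at least half of replicates reach 30%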
#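 material = AH1F fibroblast monolayer depositing Alexa488-labelled fibronectin into matrix | amount = 10000 AH1F cells/well | buffer or medium = DMEM plus 2% serum, read in PBS | incubation = 1 h cell adhesion before compound, then overnight fibronectin incubation | detection = fluorescence at 485 nm excitation, 525 nm emission | evaluation = percent inhibition as loss of matrix-bound fibronectin fluorescence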
# Env fusion inh: inhibitors of HIV-1 Env-driven cell-cell fusion, primary screen, HeLa-JRFL effector, CEM21 target cells, luciferase. inhibition, % at 12.3 µM. 1.1% of 360,000 active;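 active = mean replicate inhibition score of at least 50 and every replicate individually at or above 50; inconclusive = only one of the two criteria met; inactive = mean below 50 and not all replicates reaching 50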
# EWS-Fli inh: EWS/Fli-driven NR0B1 reporter inhibitors, primary screen, A673 cells, NR0B1 luciferase, luminescence, MLPCN library | AID 651661, 2012 | viability-normalised | inhibition, % at 12.6 µM | 0.67% of 350,000 active;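 active = mean inhibition of at least 50% after viability correction, with every replicate also passing that limit; inconclusive = mean reaches 50% but only one of two replicates passes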;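 note: firefly luciferase signal divided by Alamar Blue viability fluorescence both relative to DMSO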
# Numbers stand for hits; i = inactive; ? = inconclusive; nt = no result shown; [ ] = remark or other dose.
SMILES,PAX8 reporter,FGF22 binding,PGC1a acetyl inh,FN deposit inh,Env fusion inh,EWS-Fli inh
Cc1nnc(SCC(=O)N(C)C2CCCCC2)s1,i,43.5,i,i,i,i
c1ccc(Nc2ccccc2Nc2ccccn2)nc1,nt,i,i,nt,nt,i
Cc1ccc(-c2nnc(SCC(=O)Nc3ccccc3F)o2)cc1,i,i,nt,i,66,85
CO[C@@H]1CN(C)C(=O)c2cc(NC(C)=O)ccc2OC[C@@H](C)N(Cc2nccs2)C[C@@H]1C,nt,i,i,i,i,i
O=C(Nc1c(Cl)cccc1Cl)Oc1cccc2cccnc12,73,i,nt,i,?,i
C[C@H](CO)N1C[C@H](C)[C@H](CN(C)C(=O)C2CC2)Oc2cc(C#C[C@@H](C)O)ccc2S1(=O)=O,nt,i,i,i,i,i
COc1cc(CC(=O)N(CC(C)C)C2CCS(=O)(=O)C2)cc(OC)c1OC (centres undefined),i,43,i,i,i,i
COc1ccccc1S(=O)(=O)N[C@@H]1CC[C@H](CCNC(=O)C2CCC2)O[C@H]1CO,i,i,i,nt,i,i
Cc1ccc2nc(-c3ccc(NC(=O)CCS(=O)(=O)c4ccccc4)cc3)sc2c1,i,nt,nt,i,i,70
CCOC(=O)/C(=C\c1cccnc1)C(=O)c1cc(C(C)=O)c(Nc2ccccc2)s1,nt,nt,84,nt,nt,nt
CCCC#Cc1ccc2c(c1)O[C@H](CN(C)C(=O)CN(C)C)[C@@H](C)CN([C@@H](C)CO)S2(=O)=O,i,i,i,i,i,i
CCN1CCN(C(c2cc3cccc(C)c3[nH]c2=O)c2nnnn2Cc2ccccc2)CC1 (centres undefined),nt,nt,nt,i,i,nt
CN(C)CCCNC(=O)C[C@H]1CC[C@H](NC(=O)c2ccccc2F)[C@H](CO)O1,i,i,i,i,i,i
COc1ccc(Oc2ccc(N/C=C/C(=O)C(C)(C)C)cc2)cc1,i,i,i,i,i,i
COc1cc(C)nc(NCc2ccccc2)n1,i,nt,nt,i,i,nt
CC(=NNC(=S)SCc1ccccc1)c1ccccn1,i,i,nt,i,79,i
CC1(C(=O)NCc2ccco2)Cc2c(-c3ccccc3)ccnc2O1 (centres undefined),i,i,i,i,i,59
CCCC(=O)Nc1ccc2c(c1)OC[C@@H](C)N(C(=O)Cc1ccccn1)C[C@@H](C)[C@H](OC)CN(C)C2=O,i,i,i,i,nt,i
COc1ccc(N=C2SCC(c3ccc([N+](=O)[O-])cc3)=NN2CCO)cc1,i,i,i,i,i,i
Cc1nc2cc(NC(=O)C3COc4ccccc4O3)ccc2s1 (centres undefined),i,43,i,i,i,i
CCOc1ccccc1Cn1c(=O)sc2ccccc21,i,43,nt,i,i,i
COc1ccccc1S(=O)(=O)N(C)C[C@@H]1Oc2cc(C#CCC3CCCC3)ccc2S(=O)(=O)N([C@@H](C)CO)C[C@@H]1C,75.9,i,i,i,i,i
O=C1C=C(Nc2ccc(O)cc2)C(=O)c2ccccc21,i,i,i,47,i,i
Cc1ccccc1OCC(=O)NNC(=O)CCN1C(=O)c2ccccc2C1=O,i,43.1,i,i,i,i
O=C(CCc1ccc(S(=O)(=O)NCCc2ccccc2)cc1)N1CCN(Cc2ccc3c(c2)OCO3)CC1,i,nt,i,i,77,nt
N#C[C@H]1[C@H](c2ccc(C#Cc3ccc(F)cc3)cc2)[C@H](CO)N1C(=O)Nc1ccc(F)cc1,i,i,i,i,i,i
COc1cc(C2CC(c3cccs3)=NN2C(=O)CCl)ccc1OC(F)F (centres undefined),i,i,nt,i,i,60.8

# Screens as filed in PubChem.
